Values after ≈ are worked out from the molar mass of the structure shown. Active and inactive are the calls of the source. No cut-off for these calls is given here.
Experiments:
[1] = Kinetic solubility of the compound by chemoluminescent nitrogen detection kinetic solubility assay; assay type: physicochemical; settings: read-out: Kinetic_solubility
HepG2 = assay: Cytotoxicity against human HepG2 cells; assay type: cell-based
[2] = Half life in mouse liver microsomes; assay type: ADME
Plasmodium falciparum [3] = assay: Antimalarial activity against Plasmodium falciparum 3D7 infected in erythrocytes incubated for 48 hrs by [3H]hypoxanthine incorporation assay; assay type: functional, organism-based
Plasmodium falciparum [4] = assay: Antimalarial activity against Plasmodium falciparum infected in humanized SCID mouse model of malaria infection assessed as induction of phenotypic changes in parasite at 217 mg/kg, po measured 96 hrs post dose by microscopic and flow cytometry method; assay type: functional, organism-based
How it was run: (§1)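 P. falciparum-infected humanized mice, standard four-day test; compound given orally at several doses, vehicle (n = 4) and oral chloroquine 10 mg·kg⁻¹ (n = 2) as controls. Parasitemia followed per mouse. Peripheral blood sampled 96 h after starting treatment and analysed by microscopy and by flow cytometry gating infected human erythrocytes.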

Plasmodium falciparum [5] = assay: Antimalarial activity against Plasmodium falciparum infected in humanized SCID mouse model of malaria infection assessed as induction of altered rings in parasite at 217 mg/kg, po measured 96 hrs post dose by microscopic and flow cytometry method; assay type: functional, organism-based; how it was run: as §1
Plasmodium falciparum [6] = assay: Antimalarial activity against Plasmodium falciparum infected in humanized SCID mouse model of malaria infection assessed as induction of abnormal trophozoites with hemozoin granules and pyknotic cells in parasite at 217 mg/kg, po measured 96 hrs post dose by microscopic and flow cytometry method; assay type: functional, organism-based; how it was run: as §1
Blood = assay: Drug level in blood of Plasmodium falciparum infected humanized SCID mouse model of malaria infection at 217 mg/kg, po measured 96 hrs post dose; assay type: ADME, organism-based; settings: in vivo
Plasmodium falciparum [7] = assay: Antimalarial activity against Plasmodium Plasmodium falciparum infected in orally dosed humanized SCID mouse model of malaria infection; assay type: functional; settings: po; how it was run: as §1
[8] = target: T1, Subtilisin-like protease 1 (Plasmodium falciparum, UniProt O61142); assay: Inhibition of Plasmodium falciparum recombinant SUB1 using SERA4st1F-6R12 substrate incubated for 55 mins by fluorescence spectrophotometry
T1 sequence (O61142 whole entry): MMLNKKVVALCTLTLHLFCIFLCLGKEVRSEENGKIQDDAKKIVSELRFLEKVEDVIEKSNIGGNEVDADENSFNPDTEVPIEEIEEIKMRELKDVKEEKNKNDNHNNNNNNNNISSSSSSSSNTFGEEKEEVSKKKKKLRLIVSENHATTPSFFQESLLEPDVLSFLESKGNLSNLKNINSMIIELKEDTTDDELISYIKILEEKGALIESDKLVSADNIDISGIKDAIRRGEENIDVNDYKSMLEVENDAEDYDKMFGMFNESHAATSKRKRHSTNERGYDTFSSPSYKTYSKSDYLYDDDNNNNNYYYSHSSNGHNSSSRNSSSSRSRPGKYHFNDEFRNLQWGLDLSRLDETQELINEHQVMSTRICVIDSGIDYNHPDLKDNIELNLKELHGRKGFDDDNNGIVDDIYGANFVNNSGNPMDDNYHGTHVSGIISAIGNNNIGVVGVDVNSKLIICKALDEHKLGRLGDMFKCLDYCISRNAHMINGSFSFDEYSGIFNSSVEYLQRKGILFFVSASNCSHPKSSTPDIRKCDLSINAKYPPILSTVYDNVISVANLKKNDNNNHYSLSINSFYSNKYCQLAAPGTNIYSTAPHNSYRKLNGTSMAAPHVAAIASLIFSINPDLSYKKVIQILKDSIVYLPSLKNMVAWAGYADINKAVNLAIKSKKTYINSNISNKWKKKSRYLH

Plasmodium falciparum [9] = assay: Antimalarial activity against Plasmodium falciparum infected in erythrocytes assessed as young trophozoites level at 10 times antimalarial IC50 level incubated for 24 and 48 hrs by Giemsa staining based microsocpy

solubility kinetic [1]: 125 µM (≈ 50.6 µg/mL)
half-life [2]: 22.6 min
IC50 (Plasmodium falciparum [3]): 0.01 µM
Drug uptake (Blood): Not Active
IC50 [8]: Not Active
Compound: COc1ccc(CN(C)C(=O)n2cnc(S(=O)(=O)[C@@H]3C[C@H]4CC[C@@H]3C4)n2)cc1
IC50 (HepG2): > 100 µM
Activity (Plasmodium falciparum [4]): Active
Activity (Plasmodium falciparum [5]): Active
Activity (Plasmodium falciparum [6]): Active
ED50 (Plasmodium falciparum [7]): 100 mg/kg
ED90 (Plasmodium falciparum [7]): 150 mg/kg
Activity (Plasmodium falciparum [9]): Active

From ChEMBL document CHEMBL3603753, “Carbamoyl Triazoles, Known Serine Protease Inhibitors, Are a Potent New Class of Antimalarials” (J Med Chem, 2015)
